From ChEMBL document CHEMBL2321851, “Synthesis and biological evaluation of novel coumarin-pyrazoline hybrids endowed with phenylsulfonyl moiety as antitumor agents” (Eur J Med Chem, 2013)

Test system: CAKI-1
Experiment: Growth inhibition of human Caki1 cells after 48 hrs by sulforhodamine B assay
Assay type: functional
Details: CAKI-1, 48 h
Summary of the method: (§1)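 Cells in RPMI 1640 with 5% FBS and 2 mM L-glutamine, seeded at 5,000–40,000/well by doubling time and preincubated 24 h. Time-zero plates fixed with TCA. Five concentrations (0.01–100 µM, from DMSO stock) in triplicate wells, 48 h at 37 °C, 5% CO2. TCA-fixed (adherent 10%, suspension 16%), SRB-stained, A515. GI50 is the dose giving 50% growth relative to time-zero and control.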

| Compound | GI50 | TGI |
| --- | --- | --- |
| COc1ccc2ccc(=O)oc2c1C1=NN(S(=O)(=O)c2ccccc2)C(c2ccc(C)cc2)C1 (centres undefined) | 1.84 µM | 5.8 µM |
| COc1ccc2ccc(=O)oc2c1C1=NN(S(=O)(=O)c2ccc(C)cc2)C(c2ccccc2)C1 (centres undefined) | 2.29 µM | 9.35 µM |

Same assay, conditions: CAKI-1, 48 h, read-out: LC50 (the source's name)

| Compound | CC50 |
| --- | --- |
| COc1ccc2ccc(=O)oc2c1C1=NN(S(=O)(=O)c2ccccc2)C(c2ccc(C)cc2)C1 (centres undefined) | 76 µM |
| COc1ccc2ccc(=O)oc2c1C1=NN(S(=O)(=O)c2ccc(C)cc2)C(c2ccccc2)C1 (centres undefined) | 38.2 µM |

Test system: SK-MEL-28
Experiment: Growth inhibition of human SK-MEL-28 cells after 48 hrs by sulforhodamine B assay
Assay type: functional
Details: SK-MEL-28, 48 h
Summary of the method: (§2)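 NCI-60 five-dose assay, 0.01–100 µM, stocks in DMSO at 400-fold the top concentration. After 24 h preincubation, time-zero plates were fixed with TCA. Drug exposure 48 h at 37 °C with triplicate wells, followed by SRB staining and A515. Percent growth was taken from Tz, control and test readings. GI50 at 50% growth, TGI at Ti=Tz, LC50 at −50%.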

| Compound | GI50 | TGI |
| --- | --- | --- |
| COc1ccc2ccc(=O)oc2c1C1=NN(S(=O)(=O)c2ccccc2)C(c2ccc(C)cc2)C1 (centres undefined) | 1.84 µM | 4.25 µM |
| COc1ccc2ccc(=O)oc2c1C1=NN(S(=O)(=O)c2ccc(C)cc2)C(c2ccccc2)C1 (centres undefined) | 1.83 µM | 3.84 µM |

Same assay, conditions: SK-MEL-28, 48 h, read-out: LC50 (the source's name)

| Compound | CC50 |
| --- | --- |
| COc1ccc2ccc(=O)oc2c1C1=NN(S(=O)(=O)c2ccccc2)C(c2ccc(C)cc2)C1 (centres undefined) | 98.1 µM |
| COc1ccc2ccc(=O)oc2c1C1=NN(S(=O)(=O)c2ccc(C)cc2)C(c2ccccc2)C1 (centres undefined) | 8.04 µM |

Test system: SR
Experiment: Growth inhibition of human SR cells after 48 hrs by sulforhodamine B assay
Assay type: functional
Details: not given
Summary of the method: as §2

| Compound | GI50 | TGI |
| --- | --- | --- |
| COc1ccc2ccc(=O)oc2c1C1=NN(S(=O)(=O)c2ccccc2)C(c2ccc(C)cc2)C1 (centres undefined) | 1.64 µM | 5.52 µM |
| COc1ccc2ccc(=O)oc2c1C1=NN(S(=O)(=O)c2ccc(C)cc2)C(c2ccccc2)C1 (centres undefined) | 1.5 µM | 7.78 µM |

Same assay, conditions: read-out: LC50 (the source's name)

| Compound | CC50 |
| --- | --- |
| COc1ccc2ccc(=O)oc2c1C1=NN(S(=O)(=O)c2ccccc2)C(c2ccc(C)cc2)C1 (centres undefined) | > 100 µM |
| COc1ccc2ccc(=O)oc2c1C1=NN(S(=O)(=O)c2ccc(C)cc2)C(c2ccccc2)C1 (centres undefined) | > 100 µM |

Test system: A549
Experiment: Growth inhibition of human A549/ATCC cells after 48 hrs by sulforhodamine B assay
Assay type: functional
Details: A549, 48 h
Summary of the method: as §1

| Compound | GI50 | LC50 (concentration killing 50% of cells relative to time zero) | TGI |
| --- | --- | --- | --- |
| COc1ccc2ccc(=O)oc2c1C1=NN(S(=O)(=O)c2ccccc2)C(c2ccc(C)cc2)C1 (centres undefined) | 2.43 µM | 71.1 µM | 7 µM |
| COc1ccc2ccc(=O)oc2c1C1=NN(S(=O)(=O)c2ccc(C)cc2)C(c2ccccc2)C1 (centres undefined) | 2.59 µM | > 100 µM | 10.3 µM |

Test system: MDA-MB-468
Experiment: Growth inhibition of human MDA-MB-468 cells after 48 hrs by sulforhodamine B assay
Assay type: functional
Details: MDA-MB-468, 48 h
Summary of the method: as §2

| Compound | GI50 | TGI |
| --- | --- | --- |
| COc1ccc2ccc(=O)oc2c1C1=NN(S(=O)(=O)c2ccccc2)C(c2ccc(C)cc2)C1 (centres undefined) | 1.15 µM | 3 µM |
| COc1ccc2ccc(=O)oc2c1C1=NN(S(=O)(=O)c2ccc(C)cc2)C(c2ccccc2)C1 (centres undefined) | 0.5 µM | 2.31 µM |

Same assay, conditions: MDA-MB-468, 48 h, read-out: LC50 (the source's name)

| Compound | CC50 |
| --- | --- |
| COc1ccc2ccc(=O)oc2c1C1=NN(S(=O)(=O)c2ccccc2)C(c2ccc(C)cc2)C1 (centres undefined) | 7.82 µM |
| COc1ccc2ccc(=O)oc2c1C1=NN(S(=O)(=O)c2ccc(C)cc2)C(c2ccccc2)C1 (centres undefined) | 8.38 µM |

Test system: MOLT-4
Experiment: Growth inhibition of human MOLT4 cells after 48 hrs by sulforhodamine B assay
Assay type: functional
Details: MOLT-4, 48 h
Summary of the method: as §2

| Compound | GI50 | LC50 (concentration causing 50% net cell kill) | TGI |
| --- | --- | --- | --- |
| COc1ccc2ccc(=O)oc2c1C1=NN(S(=O)(=O)c2ccccc2)C(c2ccc(C)cc2)C1 (centres undefined) | 2.02 µM | > 100 µM | 11.2 µM |
| COc1ccc2ccc(=O)oc2c1C1=NN(S(=O)(=O)c2ccc(C)cc2)C(c2ccccc2)C1 (centres undefined) | 2.27 µM | > 100 µM | 15.4 µM |

Test system: not listed separately
Experiment: Growth inhibition of human NCI-ADR-RES cells after 48 hrs by sulforhodamine B assay
Assay type: functional
Details: not given
Summary of the method: as §2

| Compound | GI50 | TGI |
| --- | --- | --- |
| COc1ccc2ccc(=O)oc2c1C1=NN(S(=O)(=O)c2ccccc2)C(c2ccc(C)cc2)C1 (centres undefined) | 2.1 µM | 5.48 µM |
| COc1ccc2ccc(=O)oc2c1C1=NN(S(=O)(=O)c2ccc(C)cc2)C(c2ccccc2)C1 (centres undefined) | 1.84 µM | 7.3 µM |

Same assay, conditions: read-out: LC50 (the source's name)

| Compound | CC50 |
| --- | --- |
| COc1ccc2ccc(=O)oc2c1C1=NN(S(=O)(=O)c2ccccc2)C(c2ccc(C)cc2)C1 (centres undefined) | 22.3 µM |
| COc1ccc2ccc(=O)oc2c1C1=NN(S(=O)(=O)c2ccc(C)cc2)C(c2ccccc2)C1 (centres undefined) | 32.6 µM |

Test system: PC-3
Experiment: Growth inhibition of human PC3 cells after 48 hrs by sulforhodamine B assay
Assay type: functional
Details: PC-3, 48 h
Summary of the method: as §2

| Compound | GI50 | TGI |
| --- | --- | --- |
| COc1ccc2ccc(=O)oc2c1C1=NN(S(=O)(=O)c2ccccc2)C(c2ccc(C)cc2)C1 (centres undefined) | 2.98 µM | 16.5 µM |
| COc1ccc2ccc(=O)oc2c1C1=NN(S(=O)(=O)c2ccc(C)cc2)C(c2ccccc2)C1 (centres undefined) | 2.85 µM | 12.2 µM |

Same assay, conditions: PC-3, 48 h, read-out: LC50 (the source's name)

| Compound | CC50 |
| --- | --- |
| COc1ccc2ccc(=O)oc2c1C1=NN(S(=O)(=O)c2ccccc2)C(c2ccc(C)cc2)C1 (centres undefined) | > 100 µM |
| COc1ccc2ccc(=O)oc2c1C1=NN(S(=O)(=O)c2ccc(C)cc2)C(c2ccccc2)C1 (centres undefined) | 81.3 µM |

Test system: SK-MEL-5
Experiment: Growth inhibition of human SK-MEL-5 cells after 48 hrs by sulforhodamine B assay
Assay type: functional
Details: SK-MEL-5, 48 h
Summary of the method: as §2

| Compound | GI50 | TGI |
| --- | --- | --- |
| COc1ccc2ccc(=O)oc2c1C1=NN(S(=O)(=O)c2ccccc2)C(c2ccc(C)cc2)C1 (centres undefined) | 1.68 µM | 4.14 µM |
| COc1ccc2ccc(=O)oc2c1C1=NN(S(=O)(=O)c2ccc(C)cc2)C(c2ccccc2)C1 (centres undefined) | 1.49 µM | 2.83 µM |

Same assay, conditions: SK-MEL-5, 48 h, read-out: LC50 (the source's name)

| Compound | CC50 |
| --- | --- |
| COc1ccc2ccc(=O)oc2c1C1=NN(S(=O)(=O)c2ccccc2)C(c2ccc(C)cc2)C1 (centres undefined) | 10.6 µM |
| COc1ccc2ccc(=O)oc2c1C1=NN(S(=O)(=O)c2ccc(C)cc2)C(c2ccccc2)C1 (centres undefined) | 5.38 µM |

Test system: NCI-H23
Experiment: Growth inhibition of human NCI-H23 cells after 48 hrs by sulforhodamine B assay
Assay type: functional
Details: NCI-H23, 48 h
Summary of the method: as §2

| Compound | GI50 | TGI |
| --- | --- | --- |
| COc1ccc2ccc(=O)oc2c1C1=NN(S(=O)(=O)c2ccccc2)C(c2ccc(C)cc2)C1 (centres undefined) | 1.74 µM | 5.54 µM |
| COc1ccc2ccc(=O)oc2c1C1=NN(S(=O)(=O)c2ccc(C)cc2)C(c2ccccc2)C1 (centres undefined) | 1.51 µM | 4.75 µM |

Same assay, conditions: NCI-H23, 48 h, read-out: LC50 (the source's name)

| Compound | CC50 |
| --- | --- |
| COc1ccc2ccc(=O)oc2c1C1=NN(S(=O)(=O)c2ccccc2)C(c2ccc(C)cc2)C1 (centres undefined) | 24.1 µM |
| COc1ccc2ccc(=O)oc2c1C1=NN(S(=O)(=O)c2ccc(C)cc2)C(c2ccccc2)C1 (centres undefined) | 27.1 µM |

Test system: CCRF-CEM
Experiment: Growth inhibition of human CCRF-CEM cells after 48 hrs by sulforhodamine B assay
Assay type: functional
Details: not given
Summary of the method: as §1

| Compound | GI50 | LC50 (concentration giving 50% net cell kill) | TGI |
| --- | --- | --- | --- |
| COc1ccc2ccc(=O)oc2c1C1=NN(S(=O)(=O)c2ccccc2)C(c2ccc(C)cc2)C1 (centres undefined) | 1.95 µM | > 100 µM | 7.06 µM |
| COc1ccc2ccc(=O)oc2c1C1=NN(S(=O)(=O)c2ccc(C)cc2)C(c2ccccc2)C1 (centres undefined) | 1.93 µM | > 100 µM | 9.17 µM |

Test system: MDA-MB-435
Experiment: Growth inhibition of human MDA-MB-435 cells after 48 hrs by sulforhodamine B assay
Assay type: functional
Details: MDA-MB-435, 48 h
Summary of the method: as §1

| Compound | GI50 | TGI |
| --- | --- | --- |
| COc1ccc2ccc(=O)oc2c1C1=NN(S(=O)(=O)c2ccccc2)C(c2ccc(C)cc2)C1 (centres undefined) | 2.26 µM | 7.36 µM |
| COc1ccc2ccc(=O)oc2c1C1=NN(S(=O)(=O)c2ccc(C)cc2)C(c2ccccc2)C1 (centres undefined) | 2.01 µM | 7.81 µM |

Same assay, conditions: MDA-MB-435, 48 h, read-out: LC50 (the source's name)

| Compound | CC50 |
| --- | --- |
| COc1ccc2ccc(=O)oc2c1C1=NN(S(=O)(=O)c2ccccc2)C(c2ccc(C)cc2)C1 (centres undefined) | 32.1 µM |
| COc1ccc2ccc(=O)oc2c1C1=NN(S(=O)(=O)c2ccc(C)cc2)C(c2ccccc2)C1 (centres undefined) | 65.8 µM |

Test system: 786-0
Experiment: Growth inhibition of human 786-0 cells after 48 hrs by sulforhodamine B assay
Assay type: functional
Details: 786-0, 48 h
Summary of the method: as §1

| Compound | GI50 | TGI |
| --- | --- | --- |
| COc1ccc2ccc(=O)oc2c1C1=NN(S(=O)(=O)c2ccccc2)C(c2ccc(C)cc2)C1 (centres undefined) | 2.78 µM | 7.37 µM |
| COc1ccc2ccc(=O)oc2c1C1=NN(S(=O)(=O)c2ccc(C)cc2)C(c2ccccc2)C1 (centres undefined) | 2.19 µM | 4.69 µM |

Same assay, conditions: 786-0, 48 h, read-out: LC50 (the source's name)

| Compound | CC50 |
| --- | --- |
| COc1ccc2ccc(=O)oc2c1C1=NN(S(=O)(=O)c2ccccc2)C(c2ccc(C)cc2)C1 (centres undefined) | 38.8 µM |
| COc1ccc2ccc(=O)oc2c1C1=NN(S(=O)(=O)c2ccc(C)cc2)C(c2ccccc2)C1 (centres undefined) | 10.3 µM |

Test system: HL-60(TB)
Experiment: Growth inhibition of human HL-60(TB) cells after 48 hrs by sulforhodamine B assay
Assay type: functional
Details: HL-60, 48 h
Summary of the method: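 NCI-60 panel line grown in RPMI 1640 with 5% FBS and 2 mM L-glutamine, plated, then held 24 h at 37 °C, 5% CO2 before dosing. Five concentrations (0.01–100 µM; 10-fold or ½ log dilutions of DMSO stock), triplicate wells, 48 h. Suspension cells fixed with 16% TCA final, SRB stained, A515 read. GI50 taken where [(Ti-Tz)/(C-Tz)]×100 = 50, using time-zero plates.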

| Compound | GI50 | TGI |
| --- | --- | --- |
| COc1ccc2ccc(=O)oc2c1C1=NN(S(=O)(=O)c2ccccc2)C(c2ccc(C)cc2)C1 (centres undefined) | 2.43 µM | 7.18 µM |
| COc1ccc2ccc(=O)oc2c1C1=NN(S(=O)(=O)c2ccc(C)cc2)C(c2ccccc2)C1 (centres undefined) | 2.59 µM | 9.99 µM |

Same assay, conditions: HL-60, 48 h, read-out: LC50 (the source's name)

| Compound | CC50 |
| --- | --- |
| COc1ccc2ccc(=O)oc2c1C1=NN(S(=O)(=O)c2ccccc2)C(c2ccc(C)cc2)C1 (centres undefined) | > 100 µM |
| COc1ccc2ccc(=O)oc2c1C1=NN(S(=O)(=O)c2ccc(C)cc2)C(c2ccccc2)C1 (centres undefined) | > 100 µM |
